Data: ChEMBL document CHEMBL1133641, “A new class of potential chloroquine-resistance reversal agents for Plasmodia: syntheses and biological evaluation of 1-(3'-diethylaminopropyl)-3-(substituted phenylmethylene)pyrrolidines” (2000)
Calls of active or inactive are those of the source. The rule behind the calls is not given here.

Experiments:
[1] = system: Plasmodium yoelii nigeriensis; assay: In Vitro inhibition of Heme Oxygenase in Cell-free parasite Plasmodium yoelii at concentration 100 uM;NI denotes nil inhibition; format: functional
In short: (§1)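 Heme oxygenase activity was measured as bilirubin formation in a post-mitochondrial fraction. The parasite enzyme came from cell-free P. yoelii, isolated from infected blood by density gradient centrifugation and saponin lysis. The host enzyme came from infected liver. Compounds were tested at 10–100 µM and preincubated for 10 min before the reaction was started.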

[2] = system: Plasmodium yoelii nigeriensis; assay: In Vitro inhibition of Heme Oxygenase in Cell-free parasite Plasmodium yoelii at concentration 10 uM;NI denotes nil inhibition; format: functional; in short: as §1
[3] = biological target: T1, Glutathione S-transferase (Plasmodium yoelii yoelii) (UniProt Q7REH6); assay: Inhibition of Glutathione S-transferase in Plasmodium yoelii nigeriensis isolated from infected mice (Mus musculus) (oral); conditions: concentration not given here
T1 sequence (whole entry): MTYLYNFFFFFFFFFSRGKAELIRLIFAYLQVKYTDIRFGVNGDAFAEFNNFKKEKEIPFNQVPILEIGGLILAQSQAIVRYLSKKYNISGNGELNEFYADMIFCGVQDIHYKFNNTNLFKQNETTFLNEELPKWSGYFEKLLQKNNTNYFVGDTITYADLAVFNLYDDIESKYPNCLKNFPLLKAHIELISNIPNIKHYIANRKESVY
In short: (§2)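 Swiss albino mice carried P. yoelii nigeriensis tolerant to CQ up to 120 mg/kg. They received compound orally at 15 mg/kg body wt for 5 days. Parasites were then isolated from blood by density gradient centrifugation and saponin lysis, and enzyme inhibition was measured as percent inhibition.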

[4] = system: Plasmodium yoelii nigeriensis; assay: In Vitro inhibition of Heme Oxygenase in Cell-free parasite Plasmodium yoelii at concentration 100 uM; format: functional; in short: as §1
[5] = system: Plasmodium yoelii nigeriensis; assay: In Vitro inhibition of Heme Oxygenase in Cell-free parasite Plasmodium yoelii at concentration 50 uM; format: functional; in short: as §1
[6] = system: Plasmodium yoelii nigeriensis; assay: In Vitro inhibition of Heme Oxygenase in Cell-free parasite Plasmodium yoelii at concentration 10 uM; format: functional; in short: as §1
[7] = system: Plasmodium yoelii nigeriensis; assay: In Vitro inhibition of Heme Oxygenase in Cell-free parasite Plasmodium yoelii at concentration 50 uM;NI denotes nil inhibition; format: functional; in short: as §1
[8] = system: Plasmodium yoelii nigeriensis; assay: Inhibition of heme oxygenase in Plasmodium yoelii nigeriensis isolated from infected mice (Mus musculus) (oral); format: functional; in short: as §2
[9] = biological target: T1, Glutathione S-transferase (Plasmodium yoelii yoelii); assay: Inhibition of Glutathione S-transferase in Plasmodium yoelii nigeriensis isolated from infected mice (Mus musculus) (oral); NI denotes nil inhibition; in short: as §2
Mus musculus [10] = species: Mus musculus; assay: In Vitro inhibition of Heme Oxygenase in Plasmodium yoelii (host) at concentration 10 uM; format: functional; in short: as §1
Mus musculus [11] = species: Mus musculus; assay: In Vitro inhibition of Heme Oxygenase in Plasmodium yoelii (host) at concentration 100 uM; format: functional
In short: (§3)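 In vitro heme oxygenase, cell-free: post-mitochondrial fractions of P. yoelii parasites and of infected host liver. Test compounds at 10-100 µM were preincubated 10 min in the assay system before the enzyme reaction started. Activity was followed as bilirubin formation and expressed as % inhibition.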

[12] = system: Plasmodium yoelii nigeriensis; assay: Inhibition of heme oxygenase in Plasmodium yoelii nigeriensis isolated from infected mice (Mus musculus) (oral); NI denotes no inhibition; format: functional, organism-based; in short: as §2
Mus musculus [13] = species: Mus musculus; assay: In Vitro inhibition of Heme Oxygenase in Plasmodium yoelii (host) at concentration 50 uM; format: functional; in short: as §3

Row | Compound | NI [1] | NI [2] | inhibition [3] [%] | inhibition [4] [%] | inhibition [5] [%] | inhibition [6] [%] | NI [7] | Inhibition [8] [%] | NI [9] | inhibition (Mus musculus [10]) [%] | inhibition (Mus musculus [11]) [%] | NI [12] | inhibition (Mus musculus [13]) [%]
1 | CCN(CC)CCCN1CC/C(=C\c2ccc(OCCN3CCCC3)cc2)C1 | No inhibition | No inhibition | 90 | 100 | 100 | 100 | No inhibition | 79 | – | – | – | – | –
2 | CCN(CC)CCCN1CC/C(=C\c2ccc(OC)c(OC)c2)C1 | No inhibition | No inhibition | 80 | 100 | 100 | 100 | No inhibition | 100 | – | – | – | – | –
3 | CCN(CC)CCCN1CC/C(=C\c2ccc(OCc3ccccc3)cc2)C1 | – | – | – | 64 | 37 | 28 | – | – | No inhibition | 24 | 69 | inactive | 63
